# Values joined by “and” are separate entries in the source; they are usually repeats but may differ in a detail not shown here. Equal values may be shown once.
# Tested on: HEK-293T
# Test: Multiplex assay against HEK293T;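 as to Population Tubulin-Different-Phenotype (%): share of the cells with healthy nuclei that show this phenotype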
# Assay type: toxicity, cell-based
# Conditions: human
# In short: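 At seeding, live cells were stained with Hoechst33342, BioTracker Green Microtubule Cytoskeleton Dye, MitoTracker Red and Annexin V Alexa Fluor 680. After compound addition they were imaged on a CQ1 microscope at 37°C and 5% CO2, and CellPathfinder machine-learning gating sorted them into Hoechst high-intensity objects or normal cells, with normal cells further split into healthy, pyknosed or fragmented nuclei and pyknosed cells into mitotic or apoptotic. Tubulin, mitochondrial-mass and membrane-permeability phenotypes are given as per cents of cells with healthy nuclei.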
# [1] = 12 h, 1 µM, compound concentration 1 uM, replicate 1
# [2] = 12 h, 1 µM, compound concentration 1 uM, replicate 2
# [3] = 12 h, 10 µM, compound concentration 10 uM, replicate 1
# [4] = 12 h, 10 µM, compound concentration 10 uM, replicate 2
# [5] = 24 h, 1 µM, compound concentration 1 uM, replicate 1
# [6] = 24 h, 1 µM, compound concentration 1 uM, replicate 2
# [7] = 24 h, 10 µM, compound concentration 10 uM, replicate 1
# [8] = 24 h, 10 µM, compound concentration 10 uM, replicate 2
# [9] = 48 h, 1 µM, compound concentration 1 uM, replicate 1
# [10] = 48 h, 1 µM, compound concentration 1 uM, replicate 2
# [11] = 48 h, 10 µM, compound concentration 10 uM, replicate 1
# [12] = 48 h, 10 µM, compound concentration 10 uM, replicate 2
compound,measurement,setting,value
Cc1nc(-c2ccc(-c3ccc(C(=O)N4CCc5cc6c(cc54)C4(CCN(C)CC4)CO6)cc3)c(C)c2)no1 [SB-224289],Population Apoptotic (%),[1],59%
same,Population Fragmented Nuclei (%),[1],17%
same,Population Hoechst High Intensity Objects (%),[1],14%
same,Population Membrane Permeable-Phenotype (%),[1],2%
same,Population Mitochondria Different-Phenotype (%),[1],94%
same,Population Mitotic Cells (%),[1],40%
same,Population Normal (%),[1],85%
same,Population Pyknosed Nuclei (%),[1],48%
same,Population Tubulin-Different-Phenotype (%),[1],82%
same,Total Cell Count,[1],225
same,Population Apoptotic (%),[2],24%
same,Population Fragmented Nuclei (%),[2],4%
same,Population Healthy Nuclei (%),[2],34%
same,Population Hoechst High Intensity Objects (%),[2],3%
same,Population Membrane Permeable-Phenotype (%),[2],12%
same,Population Mitochondria Different-Phenotype (%),[2],75%
same,Population Mitotic Cells (%),[2],75%
same,Population Normal (%),[2],96%
same,Population Pyknosed Nuclei (%),[2],60%
same,Population Tubulin-Different-Phenotype (%),[2],66%
same,Total Cell Count,[2],194
same,Population Apoptotic (%),[3],87%
same,Population Fragmented Nuclei (%),[3],8%
same,Population Healthy Nuclei (%),[3],22%
same,Population Hoechst High Intensity Objects (%),[3],15%
same,Population Membrane Permeable-Phenotype (%),[3],0%
same,Population Mitochondria Different-Phenotype (%),[3],98%
same,Population Mitotic Cells (%),[3],12%
same,Population Normal (%),[3],84%
same,Population Pyknosed Nuclei (%),[3],68%
same,Population Tubulin-Different-Phenotype (%),[3],98%
same,Total Cell Count,[3],320
same,Population Apoptotic (%),[4],88%
same,Population Fragmented Nuclei (%),[4],3%
same,Population Healthy Nuclei (%),[4],16%
same,Population Hoechst High Intensity Objects (%),[4],9%
same,Population Membrane Permeable-Phenotype (%),[4],4%
same,Population Mitochondria Different-Phenotype (%),[4],95%
same,Population Mitotic Cells (%),[4],11%
same,Population Normal (%),[4],90%
same,Population Pyknosed Nuclei (%),[4],80%
same,Population Tubulin-Different-Phenotype (%),[4],85%
same,Total Cell Count,[4],141
same,Population Apoptotic (%),[5],67%
same,Population Fragmented Nuclei (%),[5],17%
same,Population Healthy Nuclei (%),[5],35%
same,Population Hoechst High Intensity Objects (%),[5],10%
same,Population Membrane Permeable-Phenotype (%),[5],1%
same,Population Mitochondria Different-Phenotype (%),[5],89%
same,Population Mitotic Cells (%),[5],32%
same,Population Normal (%),[5],89%
same,Population Pyknosed Nuclei (%),[5],46%
same,Population Tubulin-Different-Phenotype (%),[5],63%
same,Total Cell Count,[5],231
same,Population Apoptotic (%),[6],33%
same,Population Fragmented Nuclei (%),[6],4%
same,Population Healthy Nuclei (%),[6],46%
same,Population Hoechst High Intensity Objects (%),[6],3%
same,Population Membrane Permeable-Phenotype (%),[6],5%
same,Population Mitochondria Different-Phenotype (%),[6],73%
same,Population Mitotic Cells (%),[6],66%
same,Population Normal (%),[6],96%
same,Population Pyknosed Nuclei (%),[6],48%
same,Population Tubulin-Different-Phenotype (%),[6],73%
same,Total Cell Count,[6],232
same,Population Apoptotic (%),[7],92%
same,Population Fragmented Nuclei (%),[7],8%
same,Population Healthy Nuclei (%),[7],13%
same,Population Hoechst High Intensity Objects (%),[7],18%
same,Population Membrane Permeable-Phenotype (%),[7],2%
same,Population Mitochondria Different-Phenotype (%),[7],100%
same,Population Mitotic Cells (%),[7],7%
same,Population Normal (%),[7],81%
same,Population Pyknosed Nuclei (%),[7],77%
same,Population Tubulin-Different-Phenotype (%),[7],100%
same,Total Cell Count,[7],316
same,Population Apoptotic (%),[8],97%
same,Population Fragmented Nuclei (%),[8],5%
same,Population Healthy Nuclei (%),[8],24%
same,Population Hoechst High Intensity Objects (%),[8],12%
same,Population Membrane Permeable-Phenotype (%),[8],0%
same,Population Mitotic Cells (%),[8],2%
same,Population Normal (%),[8],88%
same,Population Pyknosed Nuclei (%),[8],70%
same,Population Tubulin-Different-Phenotype (%),[8],93%
same,Total Cell Count,[8],150
same,Population Apoptotic (%),[9],76%
same,Population Fragmented Nuclei (%),[9],21%
same,Population Healthy Nuclei (%),[9],48%
same,Population Hoechst High Intensity Objects (%),[9],12%
same,Population Membrane Permeable-Phenotype (%),[9],0%
same,Population Mitochondria Different-Phenotype (%),[9],67%
same,Population Mitotic Cells (%),[9],23%
same,Population Normal (%),[9],87%
same,Population Pyknosed Nuclei (%),[9],30%
same,Population Tubulin-Different-Phenotype (%),[9],53%
same,Total Cell Count,[9],261
same,Population Apoptotic (%),[10],25%
same,Population Fragmented Nuclei (%),[10],4%
same,Population Healthy Nuclei (%),[10],72%
same,Population Hoechst High Intensity Objects (%),[10],4%
same,Population Membrane Permeable-Phenotype (%),[10],2%
same,Population Mitochondria Different-Phenotype (%),[10],45%
same,Population Mitotic Cells (%),[10],75%
same,Population Normal (%),[10],95%
same,Population Pyknosed Nuclei (%),[10],22%
same,Population Tubulin-Different-Phenotype (%),[10],56%
same,Total Cell Count,[10],371
same,Population Apoptotic (%),[11],92%
same,Population Fragmented Nuclei (%),[11],13%
same,Population Healthy Nuclei (%),[11],10%
same,Population Hoechst High Intensity Objects (%),[11],26%
same,Population Membrane Permeable-Phenotype (%),[11],7%
same,Population Mitochondria Different-Phenotype (%),[11],100%
same,Population Mitotic Cells (%),[11],7%
same,Population Normal (%),[11],73%
same,Population Pyknosed Nuclei (%),[11],75%
same,Population Tubulin-Different-Phenotype (%),[11],82%
same,Total Cell Count,[11],363
same,Population Apoptotic (%),[12],100%
same,Population Fragmented Nuclei (%),[12],5%
same,Population Healthy Nuclei (%),[12],28%
same,Population Hoechst High Intensity Objects (%),[12],17%
same,Population Membrane Permeable-Phenotype (%),[12],6%
same,Population Mitochondria Different-Phenotype (%),[12],96%
same,Population Mitotic Cells (%),[12],0%
same,Population Normal (%),[12],82%
same,Population Pyknosed Nuclei (%),[12],66%
same,Population Tubulin-Different-Phenotype (%),[12],57%
same,Total Cell Count,[12],139
COc1ccc(Oc2cc(NCCC(F)(F)F)c3ncc(-c4ccc(C(=O)NC5CC5)c(C)c4)n3n2)c(F)c1F [BAY-1217389],Population Apoptotic (%),[3],50% and 20%
same,Population Fragmented Nuclei (%),[3],25% and 12%
same,Population Healthy Nuclei (%),[3],28% and 63%
same,Population Hoechst High Intensity Objects (%),[3],20% and 13%
same,Population Membrane Permeable-Phenotype (%),[3],17% and 25%
same,Population Mitotic Cells (%),[3],49% and 79%
same,Population Normal (%),[3],79% and 86%
same,Population Pyknosed Nuclei (%),[3],46% and 23%
same,Population Tubulin-Different-Phenotype (%),[3],79% and 68%
same,Total Cell Count,[3],607 and 639
same,Population Apoptotic (%),[4],21% and 43%
same,Population Fragmented Nuclei (%),[4],5% and 2%
same,Population Healthy Nuclei (%),[4],89% and 86%
same,Population Hoechst High Intensity Objects (%),[4],2% and 5%
same,Population Mitotic Cells (%),[4],78% and 56%
same,Population Normal (%),[4],97% and 94%
same,Population Pyknosed Nuclei (%),[4],5% and 11%
same,Population Tubulin-Different-Phenotype (%),[4],87% and 95%
same,Total Cell Count,[4],1266 and 966
same,Population Apoptotic (%),[7],53% and 25%
same,Population Fragmented Nuclei (%),[7],25% and 9%
same,Population Healthy Nuclei (%),[7],46% and 80%
same,Population Hoechst High Intensity Objects (%),[7],18% and 7%
same,Population Membrane Permeable-Phenotype (%),[7],9% and 24%
same,Population Mitotic Cells (%),[7],46% and 74%
same,Population Normal (%),[7],81% and 92%
same,Population Tubulin-Different-Phenotype (%),[7],84%
same,Total Cell Count,[7],575 and 704
same,Population Fragmented Nuclei (%),[8],10% and 4%
same,Population Healthy Nuclei (%),[8],87% and 88%
same,Population Hoechst High Intensity Objects (%),[8],3% and 6%
same,Population Mitotic Cells (%),[8],94% and 68%
same,Population Normal (%),[8],96% and 93%
same,Population Tubulin-Different-Phenotype (%),[8],91% and 95%
same,Total Cell Count,[8],1717 and 1126
